The values that follow come from ChEMBL document CHEMBL1158062, “Cyclopentenones, scaffolds for organic syntheses produced by the endophytic fungus mitosporic dothideomycete sp. LRUB20” (J Nat Prod, 2006).

Data set [1] relates to NCI-H187. Description: Cytotoxicity against human NCI-H187 cells at 50 ug/ml by SRB assay. The format is functional, cell-based.
The subject of data set [2] is BC. The data set is described as follows: Cytotoxicity against BC cells at 50 ug/ml by SRB assay. The format is functional, cell-based. In general terms: Sulforhodamine B stains cellular protein and so reports cell mass.
In data set [3] the test system is KB. Description: Cytotoxicity against human KB cells at 50 ug/ml by SRB assay. The data set is classed as functional, cell-based.
Data set [4] concerns Mycobacterium tuberculosis. The data set is described as follows: Antimycobacterial activity against Mycobacterium tuberculosis H37Ra by microplate alamar blue assay. The format is functional. The gist of the method:
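M. tuberculosis H37Ra grown in Middlebrook 7H9 broth and tested in a microplate Alamar Blue assay, with MIC as the read-out. Isoniazid and kanamycin sulfate were run as standard drugs.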
Background: Alamar Blue is a resazurin reagent that responds to reducing activity.

The test system of data set [5] is Vero. Description: Cytotoxicity against african green monkey Vero cells at 50 ug/ml by SRB assay. The format is cell-based. The conditions noted are these: chlorocebus sabaeus.
The subject of data set [6] is NCI-H187. Description: Cytotoxicity against human NCI-H187 cells by SRB assay. The format is functional, cell-based. The gist of the method: (§1)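 Colorimetric cytotoxicity read-out following the Skehan method, run on Vero, KB, NCI-H187 and BC cell lines, with ellipticine included as the reference compound; result reported as IC50.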
Data set [7] deals with KB. The data set is described as follows: Cytotoxicity against human KB cells by SRB assay. The format is functional, cell-based. The gist of the method: as §1
Data set [8] concerns Vero. Description: Cytotoxicity against african green monkey Vero cells by SRB assay. The format is cell-based. The conditions noted are these: chlorocebus sabaeus. The gist of the method:
as §1

The subject of data set [9] is BC. Description: Cytotoxicity against BC cells by SRB assay. The data set is classed as functional, cell-based. The gist of the method: as §1

Each structure is given as a SMILES string. Values after ≈ are worked out from the molar mass of the structure shown. Active and inactive are the calls of the source. The rule behind the calls is not given here.

With `COC(=O)c1cc(O)cc(OC)c1Oc1cc(C)cc(O)c1C(=O)O` [ASTERRIC ACID], the outcome in data set [1], in [2] and in [3] was inactive. In addition, in [4], the MIC (commonly the lowest concentration that inhibits growth of the organism) was 200 µg/mL (≈ 574 µM). Besides, in [5], the Activity entry is “Not Active”.

`C[C@@H]1CC/C(=N\Nc2ccc([N+](=O)[O-])cc2[N+](=O)[O-])[C@@H]1CO` returned an MIC in data set [4] of 200 µg/mL (≈ 649 µM). The outcome in data set [6], in [7] and in [9] was inactive. Half-maximal inhibition in data set [8] (IC50) required 21.7 µg/mL (≈ 70.4 µM).

For the compound `CC1=C(CO)C(=O)CC1`, the result in [1], in [2] and in [3] was inactive. The compound also returned a minimum inhibitory concentration (MIC) in [4] of 200 µg/mL (≈ 1590 µM). For the same compound, the Activity result in data set [5] is “Not Active”.

`CC1=C(CO)/C(=N/Nc2ccc([N+](=O)[O-])cc2[N+](=O)[O-])CC1`: the outcome in data set [1], in [2] and in data set [3] was inactive. The Activity result in data set [5] is recorded as “Not Active”.
